Fewer inactive variants are shown than the library holds.

B1: tRNA (parent)
chain: GUUCCGUUGGCGUAAUGGUAACGCGUCUCCCUCCUAAGGAGAAGACUGCGGGUUCGAGUCCCGUACGGAACG

In the data set the parent is B1. Briefly: yeast fitness relative to wild type (ratio to wild type); higher = fitter; tRNA-Arg(CCU), competitive growth, 37 C, YPD. An outline of the steps: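 Changes in genotype frequencies gave Darwinian fitness relative to wild type. Frequencies were read by 100-nucleotide paired-end sequencing of gene amplicons before and after pooled Saccharomyces cerevisiae strains, carrying tRNA-Arg(CCU) gene variants at the native locus, were competed in YPD at 37°C for 24 hours in six replicates. A genotype was kept only with ≥ 100 starting reads, and estimates < 0.5 were set to 0.5.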
Consider U19A C24G C33G C34G G51A, for which the yeast fitness was 0.531.

Turning to U19A C24A G48C, the yeast fitness was no more than 0.5.

With U19A C31A A37G C49U, the yeast fitness is no more than 0.5.

On to U19A A37U G68U, for which the yeast fitness was no more than 0.5.

As to U19C A36C G39A C62G, the yeast fitness was no more than 0.5.

As to U19A C27G C31U C62U, the yeast fitness was no more than 0.5.

For the variant U19A C33A C34U A36C, the yeast fitness was no more than 0.5.

Regarding U19A C24G G52C U64G, the yeast fitness came to 0.535.

With U19A U26A C66A, the yeast fitness was 0.585.

Turning to U19A G48A G50A C62A G63C, the yeast fitness is 0.591.

Take U19C A20G: the yeast fitness was 0.964.

As to U19A C27A G52C, the yeast fitness was no more than 0.5.

As for U19C A21G, the yeast fitness turned out to be 0.906.

In the case of G18C C60G A65G, the yeast fitness amounted to 0.544.

Take U19C A65G G68U: the yeast fitness amounted to 0.583.

On to U19A A20G C29A A40C G50C, for which the yeast fitness is no more than 0.5.

Take U19C A20U A69U: the yeast fitness turned out to be 1.05.

For U19A G25A A43C U53G G63C, the yeast fitness was no more than 0.5.

In the case of G18C C62A G68C, the yeast fitness was no more than 0.5.

For the variant U19C A21G U26G G39C C46A A70C, the yeast fitness is no more than 0.5.

In the case of U19A U53C, the yeast fitness worked out at 0.806.

With U19C A45C, the yeast fitness turned out to be 0.861.

Take U19C A45G: the yeast fitness worked out at 1.

G18C U64A: the yeast fitness worked out at 0.593.

Consider U19A G48C, for which the yeast fitness came to 0.861.

On to U19C A21U C31U A42G A43U, for which the yeast fitness came to 0.929.

In the case of U19A A65C C66G, the yeast fitness was no more than 0.5.

For G18C U35A A65C, the yeast fitness is no more than 0.5.

Turning to U19A C62A, the yeast fitness was determined as 0.774.

Consider U19C A37G C49A, for which the yeast fitness is no more than 0.5.

As for U19C A37G, the yeast fitness was 0.784.

For the variant U19C A37U, the yeast fitness came out at 1.08.

Turning to U19C A37C, the yeast fitness turned out to be 0.658.

For the variant G18C U19G C27U A43U, the yeast fitness is no more than 0.5.

Consider U19A C27U C49U C55U, for which the yeast fitness amounted to 0.525.

U19A C55G: the yeast fitness was found to be 0.559.

G18C U19G A45C: the yeast fitness came out at 0.73.

With U19A A43U C46G, the yeast fitness came out at 0.658.

U19C A20U A57G: the yeast fitness stood at 0.695.

In the case of U19C A20C A21U C55U A65U, the yeast fitness is no more than 0.5.

Turning to U19A C55A C61U, the yeast fitness is no more than 0.5.

For the variant U19A C29G A69C, the yeast fitness amounted to 0.547.

Consider U19A C27U C66U, for which the yeast fitness was determined as 0.786.

Turning to U19A U28C G39C, the yeast fitness is no more than 0.5.

For the variant U19A G50U, the yeast fitness was 0.817.

As to G18C U32G A57C C62U, the yeast fitness is no more than 0.5.

With U19A C22U U32C C46U, the yeast fitness is no more than 0.5.

Regarding U19A C33U A36U C60U, the yeast fitness is no more than 0.5.

Regarding U19A G63A, the yeast fitness amounted to 0.952.

In the case of G18C C49A C61G, the yeast fitness worked out at 0.694.

Consider G18C G52A C62G, for which the yeast fitness is 0.55.

U19A A20G C49U U59C C62G: the yeast fitness is no more than 0.5.

Regarding G18C C33G C49G, the yeast fitness was no more than 0.5.

As for U19C A42U G68C, the yeast fitness is no more than 0.5.

Turning to U19A G48C G67C, the yeast fitness was no more than 0.5.

For the variant U19C A69U, the yeast fitness was determined as 0.925.

Consider U19C A42G, for which the yeast fitness is 0.774.

Turning to U19C A42C, the yeast fitness was 1.06.

In the case of U19C A21U A43C C49U, the yeast fitness was determined as 0.547.

For the variant U19A A21C C31G G41A A43C, the yeast fitness was no more than 0.5.

As to U19C A57G A70U, the yeast fitness was 0.601.

For G18C U53C A57C, the yeast fitness is no more than 0.5.

As for U19C A36U, the yeast fitness is 0.566.

Regarding G18C C66A A69U, the yeast fitness was no more than 0.5.

On to U19C A20U C22U C27G G39U, for which the yeast fitness is no more than 0.5.

For G18C U19A U28G A40C, the yeast fitness is no more than 0.5.

For the variant G18U U26A A69U, the yeast fitness was no more than 0.5.

In the case of U19A C22G C34U A42G A43G A70U, the yeast fitness was no more than 0.5.

Turning to G18C G67U, the yeast fitness worked out at 0.632.

For G18C G67A, the yeast fitness worked out at 0.728.

With G18C G67C, the yeast fitness amounted to 0.656.

U19C A37G G56C: the yeast fitness is no more than 0.5.

Take G18C G44A G68A: the yeast fitness is no more than 0.5.

Turning to U19A A21G C27U C33U G56A, the yeast fitness was no more than 0.5.

As for U19A C49U G67A, the yeast fitness worked out at 0.666.

With U19A C27G C31U A70G, the yeast fitness is no more than 0.5.

For U19A C22U, the yeast fitness worked out at 0.709.

For G18C G23A G25C A37G A43C C55G G68A, the yeast fitness is 0.551.

For G18C G23C, the yeast fitness is 0.577.

G18C G23A: the yeast fitness is no more than 0.5.

In the case of U19C A36C G58C, the yeast fitness was no more than 0.5.

U19A C24U C33U C49U: the yeast fitness is no more than 0.5.

As for U19C A37G G44C G58A A65G, the yeast fitness was determined as 0.63.

Take U19A C24U G38A U54C A69C: the yeast fitness is no more than 0.5.

As to U19C A43U C49U C62U, the yeast fitness was found to be 0.573.

In the case of U19A A45G A57C, the yeast fitness was no more than 0.5.

U19A U47C C66U: the yeast fitness came out at 0.751.

Take U19C A21U C49U: the yeast fitness was 0.966.

Take G18U U26A G56A G67A: the yeast fitness was found to be 0.578.

For the variant U19C A20U C22U C27G G48C G51A, the yeast fitness was no more than 0.5.

U19A G25C A43U: the yeast fitness amounted to 0.657.

As to G18U U26A U47C, the yeast fitness was no more than 0.5.

For G18C G51A C66A, the yeast fitness was 0.537.

Consider U19A C46U C55G G68A, for which the yeast fitness is no more than 0.5.

In the case of U19A A43U C62U, the yeast fitness came out at 0.771.

For U19A A37U C55G, the yeast fitness turned out to be 0.593.

Consider U19C A20C C31G C49G, for which the yeast fitness is no more than 0.5.

Take U19A C46A A69U: the yeast fitness is 0.752.

Regarding G18C C49U A69U, the yeast fitness is no more than 0.5.

Take U19A C29G A42C C46A C49G: the yeast fitness is no more than 0.5.

Take U19A C34G A43C A70G: the yeast fitness is no more than 0.5.

Turning to U19A C24G C27U C30A G52C G56A, the yeast fitness is no more than 0.5.

For the variant U19A U32C, the yeast fitness was 0.848.

For the variant U19C A70G, the yeast fitness was determined as 0.982.

As for G18C G51A, the yeast fitness was 0.518.

Consider U19A C24U G38A U54C C66A, for which the yeast fitness came out at 0.511.

Take U19A A40G G51A: the yeast fitness is no more than 0.5.

Consider U19A G50A A57C, for which the yeast fitness amounted to 0.516.

For the variant U19C A40C, the yeast fitness worked out at 1.1.

Consider U19C A40G, for which the yeast fitness was determined as 0.898.

As for U19C A40U, the yeast fitness is 0.98.

As to U19A C31G, the yeast fitness turned out to be 1.02.

Take U19C A37G A65U: the yeast fitness came out at 0.58.

For G18C U47C G51A, the yeast fitness is no more than 0.5.

Consider G18C U32C A57U, for which the yeast fitness is no more than 0.5.

On to U19A A70G, for which the yeast fitness is 0.913.

Consider U19A A40G C55G A70G, for which the yeast fitness is no more than 0.5.

Turning to G18C G25A G38C G41A, the yeast fitness was no more than 0.5.

With G18C U53G C60A, the yeast fitness is no more than 0.5.

G18C G23C G39A C55A: the yeast fitness came out at 0.696.

Turning to U19C A57G G58C, the yeast fitness was determined as 0.609.

With U19A G25A A40C C46U, the yeast fitness came out at 0.588.

With G18C U28C C30U A43G C55U, the yeast fitness was no more than 0.5.

On to U19A C34G A40G, for which the yeast fitness is no more than 0.5.

Take U19A C24G C27G C31G C34G A37C A57G C61G: the yeast fitness amounted to 0.576.

As for U19C A20C C31G, the yeast fitness worked out at 0.542.

U19C A20C C31A: the yeast fitness was no more than 0.5.

For the variant U19A A45U A69U, the yeast fitness amounted to 0.739.

For the variant U19A A36G A42C C66A, the yeast fitness was no more than 0.5.

With U19C A45C G68C, the yeast fitness was no more than 0.5.

In the case of U19C A21C G39C C61U, the yeast fitness was no more than 0.5.

With U19A C29G C33U U47A G51A C61U, the yeast fitness was no more than 0.5.

For the variant U19A A20U U35C, the yeast fitness came out at 0.82.

With G18U A20U, the yeast fitness is 0.722.

For the variant U19A A43U A69U, the yeast fitness turned out to be 0.85.

Consider G18C C49G, for which the yeast fitness was determined as 0.734.

For G18C C49U, the yeast fitness is 0.607.

In the case of U19A C27G A40G, the yeast fitness is no more than 0.5.

Turning to U19C A45C C55U, the yeast fitness turned out to be 0.518.

As to U19A G51C, the yeast fitness was found to be 0.636.

On to U19A G51A, for which the yeast fitness turned out to be 0.768.

For the variant U19A A37U C55G U64A, the yeast fitness is no more than 0.5.

With U19A A43U C55G, the yeast fitness worked out at 0.55.

In the case of U19A A42G A65C A69C A70G, the yeast fitness is no more than 0.5.

Take U19C C22G A70U: the yeast fitness stood at 0.743.

Turning to U19C A20U G56C A57U, the yeast fitness turned out to be 0.562.

Take U19A G52A: the yeast fitness was 0.679.

As to G18C G44A G67U, the yeast fitness is no more than 0.5.

For G18C C34G A45C, the yeast fitness is no more than 0.5.

In the case of U19C A40C G50A, the yeast fitness stood at 0.664.

Turning to G18C U26C C29G C31G C33U C46A A69C, the yeast fitness is no more than 0.5.

With G18U C33U C34U C66A A70C, the yeast fitness was no more than 0.5.

Consider U19A A37U G41C G67A, for which the yeast fitness is no more than 0.5.

Regarding U19A A37U G41C, the yeast fitness is no more than 0.5.

For G18C G68A, the yeast fitness was 0.619.

In the case of G18C G41A A42C G50C A70G, the yeast fitness was no more than 0.5.

As to U19A A20G C24U A43G G48C, the yeast fitness was no more than 0.5.

Consider U19A U26A U64A, for which the yeast fitness amounted to 0.553.

For G18C G23A G25C U26C A37G A43C C55G G68A, the yeast fitness was no more than 0.5.

On to U19A U47G G50A, for which the yeast fitness amounted to 0.55.

Turning to U19A C30A A43G, the yeast fitness is no more than 0.5.

U19C A40C U53A: the yeast fitness came out at 0.532.

For the variant U19A C27U A45C G63A, the yeast fitness was 0.729.

Take G18C G41C G44C C55A: the yeast fitness was no more than 0.5.

Turning to G18C G23A G25C A37G A43C C55G C62A G68A, the yeast fitness is no more than 0.5.

U19A C22U G56A: the yeast fitness is 0.547.

As to U19A C30G A40C G67C, the yeast fitness was no more than 0.5.

The values are drawn from the RNAGym collection of RNA variant scans (doi:10.1126/science.aae0568).
